Test results published in ChEMBL document CHEMBL1944596, “7,8-dichloro-1-oxo-β-carbolines as a versatile scaffold for the development of potent and selective kinase inhibitors with unusual binding modes” (J Med Chem, 2012).

How the values were obtained:
[1] = target: Tyrosine-protein kinase Fes/Fps (Homo sapiens) (UniProt P07332); test: Binding affinity to FES assessed as change in thermal denaturation at 10 uM by thermal stability shift assay
Outline: (§1)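 Each compound was screened across a kinase panel by thermal stability shift assay. The read-out was the shift in protein melting temperature (ΔTm, in °C) relative to the unliganded kinase. A ΔTm of 4.0 °C served as the hit cutoff.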

[2] = target: Glycogen synthase kinase-3 beta (Homo sapiens) (UniProt P49841); test: Binding affinity to GSK3-beta assessed as change in thermal denaturation at 10 uM by thermal stability shift assay; outline: as §1
[3] = target: T1, Myosin light chain kinase family member 4 (Homo sapiens) (UniProt Q86YV6); test: Binding affinity to SGK085 assessed as change in thermal denaturation at 10 uM by thermal stability shift assay; outline: as §1
T1 sequence (whole entry): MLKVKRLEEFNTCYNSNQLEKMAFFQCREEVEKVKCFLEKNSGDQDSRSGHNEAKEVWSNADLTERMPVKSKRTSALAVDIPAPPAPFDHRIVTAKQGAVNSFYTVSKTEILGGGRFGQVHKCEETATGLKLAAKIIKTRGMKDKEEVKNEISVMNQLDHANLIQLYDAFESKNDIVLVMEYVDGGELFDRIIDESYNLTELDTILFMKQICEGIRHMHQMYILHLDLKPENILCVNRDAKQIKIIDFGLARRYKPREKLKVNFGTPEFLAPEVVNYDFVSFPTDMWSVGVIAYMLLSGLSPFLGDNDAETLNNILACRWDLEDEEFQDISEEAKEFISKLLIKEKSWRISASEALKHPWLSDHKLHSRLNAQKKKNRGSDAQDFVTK

[4] = target: Serine/threonine-protein kinase pim-1 (Homo sapiens, UniProt P11309); test: Binding affinity to PIM1 assessed as change in thermal denaturation at 10 uM by thermal stability shift assay; outline: as §1
[5] = target: Serine/threonine-protein kinase PLK1 (Homo sapiens) (UniProt P53350); test: Binding affinity to PLK1 assessed as change in thermal denaturation at 10 uM by thermal stability shift assay; outline: as §1
[6] = target: Protein kinase C gamma type (Homo sapiens) (UniProt P05129); test: Binding affinity to PKCgamma assessed as change in thermal denaturation at 10 uM by thermal stability shift assay; outline: as §1
[7] = target: T2, cAMP-dependent protein kinase catalytic subunit PRKX (Homo sapiens) (UniProt P51817); test: Binding affinity to PRKX assessed as change in thermal denaturation at 10 uM by thermal stability shift assay; outline: as §1
T2 sequence (whole entry): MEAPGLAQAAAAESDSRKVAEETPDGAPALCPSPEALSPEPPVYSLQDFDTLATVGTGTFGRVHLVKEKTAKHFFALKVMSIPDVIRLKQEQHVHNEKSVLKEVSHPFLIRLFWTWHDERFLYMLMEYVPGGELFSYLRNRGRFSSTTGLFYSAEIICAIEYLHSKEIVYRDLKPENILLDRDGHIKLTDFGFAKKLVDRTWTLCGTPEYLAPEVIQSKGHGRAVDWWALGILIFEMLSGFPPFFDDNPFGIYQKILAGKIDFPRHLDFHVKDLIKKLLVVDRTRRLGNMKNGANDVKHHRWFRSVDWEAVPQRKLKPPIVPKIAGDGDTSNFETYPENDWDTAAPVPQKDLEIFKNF

[8] = target: T3, Serine/threonine-protein kinase 17A (Homo sapiens) (UniProt Q9UEE5); test: Binding affinity to DRAK1 assessed as change in thermal denaturation at 10 uM by thermal stability shift assay; outline: as §1
T3 sequence (whole entry): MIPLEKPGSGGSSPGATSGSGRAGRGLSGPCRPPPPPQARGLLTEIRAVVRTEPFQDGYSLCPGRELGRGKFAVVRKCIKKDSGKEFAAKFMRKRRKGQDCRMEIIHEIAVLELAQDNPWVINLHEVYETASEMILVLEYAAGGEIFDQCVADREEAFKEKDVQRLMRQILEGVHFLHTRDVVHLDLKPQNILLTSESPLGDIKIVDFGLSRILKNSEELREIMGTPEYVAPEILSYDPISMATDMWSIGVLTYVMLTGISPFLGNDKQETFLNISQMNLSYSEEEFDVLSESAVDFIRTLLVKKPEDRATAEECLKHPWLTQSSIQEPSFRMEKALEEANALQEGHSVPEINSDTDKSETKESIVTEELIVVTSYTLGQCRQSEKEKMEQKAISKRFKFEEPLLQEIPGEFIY

[9] = target: T4, Serine/threonine-protein kinase 17B (Homo sapiens) (UniProt O94768); test: Binding affinity to DRAK2 assessed as change in thermal denaturation at 10 uM by thermal stability shift assay; outline: as §1
T4 sequence (whole entry): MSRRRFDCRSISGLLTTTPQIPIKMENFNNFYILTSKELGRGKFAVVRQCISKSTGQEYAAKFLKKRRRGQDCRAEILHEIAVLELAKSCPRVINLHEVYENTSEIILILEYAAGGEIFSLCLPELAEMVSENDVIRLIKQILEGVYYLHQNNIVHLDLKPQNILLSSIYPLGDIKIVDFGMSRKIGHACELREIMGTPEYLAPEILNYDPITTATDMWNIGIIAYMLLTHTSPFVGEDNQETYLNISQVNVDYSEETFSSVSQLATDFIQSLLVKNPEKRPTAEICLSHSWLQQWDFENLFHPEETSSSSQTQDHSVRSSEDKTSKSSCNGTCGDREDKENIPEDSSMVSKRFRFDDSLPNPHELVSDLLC

[10] = target: TGF-beta receptor type-2 (Homo sapiens) (UniProt P37173); test: Binding affinity to TGFBR2 assessed as change in thermal denaturation at 10 uM by thermal stability shift assay; outline: as §1
[11] = Binding affinity to RSK4beta assessed as change in thermal denaturation at 10 uM by thermal stability shift assay; outline: as §1
[12] = target: AP2-associated protein kinase 1 (Homo sapiens) (UniProt Q2M2I8); test: Binding affinity to AAK1 assessed as change in thermal denaturation at 10 uM by thermal stability shift assay; outline: as §1
[13] = target: BMP-2-inducible protein kinase (Homo sapiens) (UniProt Q9NSY1); test: Binding affinity to BIKE assessed as change in thermal denaturation at 10 uM by thermal stability shift assay; outline: as §1
[14] = target: Dual specificity protein kinase CLK1 (Homo sapiens) (UniProt P49759); test: Binding affinity to CLK1 assessed as change in thermal denaturation at 10 uM by thermal stability shift assay; outline: as §1
[15] = target: Death-associated protein kinase 3 (Homo sapiens) (UniProt O43293); test: Binding affinity to N-terminus His6-tagged DAPK3 expressed in Escherichia coli BL21 (DE3) cells coexpressing pCOEX assessed as change in thermal denaturation at 10 uM by thermal stability shift assay
Outline: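 DAPK3 was expressed in E. coli grown in TB with kanamycin and chloramphenicol at 37 °C, cooled to 25 °C, and induced with 0.5 mM IPTG. Binding was read as thermal-shift ΔTm in °C.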

Sequence of Death-associated protein kinase 3 (Homo sapiens) (O43293 whole entry, looked up): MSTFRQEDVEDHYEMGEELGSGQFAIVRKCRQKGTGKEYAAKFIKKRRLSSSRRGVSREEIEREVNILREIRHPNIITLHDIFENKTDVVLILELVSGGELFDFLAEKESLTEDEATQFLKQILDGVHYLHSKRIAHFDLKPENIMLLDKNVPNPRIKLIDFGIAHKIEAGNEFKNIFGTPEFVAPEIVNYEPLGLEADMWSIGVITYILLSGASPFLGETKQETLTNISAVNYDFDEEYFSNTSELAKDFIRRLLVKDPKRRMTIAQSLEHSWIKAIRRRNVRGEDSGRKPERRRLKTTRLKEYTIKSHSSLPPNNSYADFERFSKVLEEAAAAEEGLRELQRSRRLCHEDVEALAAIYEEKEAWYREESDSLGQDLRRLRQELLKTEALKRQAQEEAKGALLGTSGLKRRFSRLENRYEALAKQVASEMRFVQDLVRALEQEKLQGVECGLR
Sequence of Serine/threonine-protein kinase pim-1 (P11309 whole entry, looked up): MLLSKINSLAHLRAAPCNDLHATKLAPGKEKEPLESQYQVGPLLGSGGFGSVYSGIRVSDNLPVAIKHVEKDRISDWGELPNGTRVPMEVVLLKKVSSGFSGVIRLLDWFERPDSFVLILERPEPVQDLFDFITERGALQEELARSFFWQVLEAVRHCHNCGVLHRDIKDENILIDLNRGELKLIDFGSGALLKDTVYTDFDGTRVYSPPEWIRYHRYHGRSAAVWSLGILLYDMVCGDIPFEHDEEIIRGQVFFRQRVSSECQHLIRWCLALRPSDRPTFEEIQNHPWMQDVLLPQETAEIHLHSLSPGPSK
Sequence of Serine/threonine-protein kinase PLK1 (Homo sapiens) (P53350 whole entry): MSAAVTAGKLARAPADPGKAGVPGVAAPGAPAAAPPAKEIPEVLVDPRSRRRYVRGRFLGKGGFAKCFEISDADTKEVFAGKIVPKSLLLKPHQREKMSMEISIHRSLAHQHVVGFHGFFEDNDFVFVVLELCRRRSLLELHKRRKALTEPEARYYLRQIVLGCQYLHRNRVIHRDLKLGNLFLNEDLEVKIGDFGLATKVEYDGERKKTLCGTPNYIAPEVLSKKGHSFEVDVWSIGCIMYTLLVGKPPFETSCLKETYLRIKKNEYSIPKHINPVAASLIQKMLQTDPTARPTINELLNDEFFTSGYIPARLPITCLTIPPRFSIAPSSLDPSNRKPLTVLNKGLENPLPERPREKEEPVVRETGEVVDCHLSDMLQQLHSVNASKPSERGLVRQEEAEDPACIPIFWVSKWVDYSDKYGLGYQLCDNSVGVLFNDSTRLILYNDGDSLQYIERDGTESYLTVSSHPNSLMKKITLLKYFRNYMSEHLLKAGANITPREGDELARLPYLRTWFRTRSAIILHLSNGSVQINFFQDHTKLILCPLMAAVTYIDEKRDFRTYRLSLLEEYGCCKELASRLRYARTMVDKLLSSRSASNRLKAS
Sequence of Glycogen synthase kinase-3 beta (Homo sapiens) (P49841 whole entry, looked up): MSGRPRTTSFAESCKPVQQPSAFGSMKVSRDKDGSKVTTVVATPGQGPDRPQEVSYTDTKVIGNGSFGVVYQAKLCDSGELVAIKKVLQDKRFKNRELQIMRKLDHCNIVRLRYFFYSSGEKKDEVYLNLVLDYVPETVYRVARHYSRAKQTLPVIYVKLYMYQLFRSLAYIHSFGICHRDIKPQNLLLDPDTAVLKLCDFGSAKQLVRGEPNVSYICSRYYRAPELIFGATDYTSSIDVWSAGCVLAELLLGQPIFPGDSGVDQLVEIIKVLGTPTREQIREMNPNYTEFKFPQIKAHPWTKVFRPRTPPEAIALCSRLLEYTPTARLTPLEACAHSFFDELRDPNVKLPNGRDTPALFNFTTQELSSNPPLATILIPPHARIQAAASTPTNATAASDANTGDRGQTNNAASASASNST
Sequence of Tyrosine-protein kinase Fes/Fps (Homo sapiens) (P07332 whole entry): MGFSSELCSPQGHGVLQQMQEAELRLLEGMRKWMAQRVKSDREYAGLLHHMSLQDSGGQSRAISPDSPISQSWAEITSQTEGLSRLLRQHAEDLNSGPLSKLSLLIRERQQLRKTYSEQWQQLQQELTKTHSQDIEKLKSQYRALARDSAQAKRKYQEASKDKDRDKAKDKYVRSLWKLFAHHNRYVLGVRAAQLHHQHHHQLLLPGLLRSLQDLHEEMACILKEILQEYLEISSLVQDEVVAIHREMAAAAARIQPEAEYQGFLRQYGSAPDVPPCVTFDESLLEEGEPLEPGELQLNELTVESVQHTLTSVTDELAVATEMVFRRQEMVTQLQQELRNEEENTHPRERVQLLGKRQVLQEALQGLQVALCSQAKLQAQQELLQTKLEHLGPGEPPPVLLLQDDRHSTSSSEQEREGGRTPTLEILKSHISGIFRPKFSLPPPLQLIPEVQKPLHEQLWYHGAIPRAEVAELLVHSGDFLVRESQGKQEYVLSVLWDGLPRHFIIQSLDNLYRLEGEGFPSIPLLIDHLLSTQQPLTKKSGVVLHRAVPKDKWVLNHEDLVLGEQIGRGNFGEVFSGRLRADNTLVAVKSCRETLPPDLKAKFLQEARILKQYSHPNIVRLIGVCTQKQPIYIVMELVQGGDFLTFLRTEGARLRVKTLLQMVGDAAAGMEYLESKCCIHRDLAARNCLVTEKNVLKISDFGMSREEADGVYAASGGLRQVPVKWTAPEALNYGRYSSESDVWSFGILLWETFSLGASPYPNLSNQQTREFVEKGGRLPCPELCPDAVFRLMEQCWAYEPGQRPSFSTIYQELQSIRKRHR
Sequence of AP2-associated protein kinase 1 (Homo sapiens) (Q2M2I8 whole entry, looked up): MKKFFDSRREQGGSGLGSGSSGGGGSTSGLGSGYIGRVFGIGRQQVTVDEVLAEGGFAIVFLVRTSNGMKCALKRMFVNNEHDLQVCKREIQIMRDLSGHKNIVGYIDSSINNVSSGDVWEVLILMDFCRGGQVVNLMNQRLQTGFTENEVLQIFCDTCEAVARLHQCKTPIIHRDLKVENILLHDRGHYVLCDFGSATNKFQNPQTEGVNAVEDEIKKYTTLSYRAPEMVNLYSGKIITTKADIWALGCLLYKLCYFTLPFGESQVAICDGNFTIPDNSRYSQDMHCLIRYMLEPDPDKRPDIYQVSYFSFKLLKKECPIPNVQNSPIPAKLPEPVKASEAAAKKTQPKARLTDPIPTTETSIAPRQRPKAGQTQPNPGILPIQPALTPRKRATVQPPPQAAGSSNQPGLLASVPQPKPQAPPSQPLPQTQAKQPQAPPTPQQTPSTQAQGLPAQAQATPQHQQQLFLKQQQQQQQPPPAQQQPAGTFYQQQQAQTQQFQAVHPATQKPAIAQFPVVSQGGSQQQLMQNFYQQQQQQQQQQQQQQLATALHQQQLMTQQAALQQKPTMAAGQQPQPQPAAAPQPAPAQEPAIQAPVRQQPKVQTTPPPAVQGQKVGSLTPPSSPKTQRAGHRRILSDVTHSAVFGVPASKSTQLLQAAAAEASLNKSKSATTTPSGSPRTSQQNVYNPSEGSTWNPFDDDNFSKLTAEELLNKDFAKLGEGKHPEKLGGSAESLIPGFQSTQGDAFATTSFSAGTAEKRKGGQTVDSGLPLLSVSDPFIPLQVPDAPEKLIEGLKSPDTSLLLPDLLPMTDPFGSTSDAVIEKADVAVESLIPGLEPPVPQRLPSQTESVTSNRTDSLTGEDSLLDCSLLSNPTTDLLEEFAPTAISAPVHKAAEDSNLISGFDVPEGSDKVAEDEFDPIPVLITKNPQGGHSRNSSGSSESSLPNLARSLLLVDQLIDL
Sequence of TGF-beta receptor type-2 (Homo sapiens) (P37173 whole entry): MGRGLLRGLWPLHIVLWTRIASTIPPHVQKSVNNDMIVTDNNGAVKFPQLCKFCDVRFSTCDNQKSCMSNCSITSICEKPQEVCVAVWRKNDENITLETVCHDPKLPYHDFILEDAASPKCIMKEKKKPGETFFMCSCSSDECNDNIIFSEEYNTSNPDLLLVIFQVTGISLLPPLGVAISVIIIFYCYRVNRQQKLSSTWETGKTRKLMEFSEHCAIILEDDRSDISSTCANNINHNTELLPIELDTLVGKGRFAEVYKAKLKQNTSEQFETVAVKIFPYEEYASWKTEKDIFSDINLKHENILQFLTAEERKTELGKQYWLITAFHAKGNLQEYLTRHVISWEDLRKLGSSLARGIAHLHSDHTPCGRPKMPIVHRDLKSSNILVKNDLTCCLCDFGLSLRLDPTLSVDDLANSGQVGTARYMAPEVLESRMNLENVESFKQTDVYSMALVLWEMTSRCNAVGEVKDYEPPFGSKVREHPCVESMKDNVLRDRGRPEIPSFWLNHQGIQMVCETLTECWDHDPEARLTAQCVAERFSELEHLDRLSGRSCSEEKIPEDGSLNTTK

SMILES	ΔTm [1] [°C]	ΔTm [2] [°C]	ΔTm [3] [°C]	ΔTm [4] [°C]	ΔTm [5] [°C]	ΔTm [6] [°C]	ΔTm [7] [°C]	ΔTm [8] [°C]	ΔTm [9] [°C]	ΔTm [10] [°C]	ΔTm [11] [°C]	ΔTm [12] [°C]	ΔTm [13] [°C]	ΔTm [14] [°C]	ΔTm [15] [°C]
CCC1(CC)NC(=O)c2c(c3ccc(Cl)c(Cl)c3n2C)C1C#N (stereo not given)	0	2	0.4	3.3	0.9	0.8	0.8	2.6	2.9	5	-0.1	1.7	1.2	3.5	2.4
Cn1c2c(Cl)c(Cl)ccc2c2cc(N)[nH]c(=O)c21	0.4	2.9	2.9	4	1.4	0.2	0.8	6.9	3	7.9	1.2	2	5.2	5.9	2.6
CC(=O)NCC1c2c(n(C)c3c(Cl)c(Cl)ccc23)C(=O)NC1(C)C (racemic)	0.4	0.2	0.6	1.1	0.7	0	0.7	0.9	1.6	1.5	0.4	0.2	0.4	2.6	0.8
CCN1CCC2(CC1)NC(=O)c1c(c3ccc(Cl)c(Cl)c3n1C)C2C#N (racemic)	0.7	1.5	0	7.4	0.4	4.5	3.1	1.6	1.1	0.3	0.2	0.2	-0.5	4	4.6
Cn1c2c(c3ccccc31)C(C#N)C(C)(C)NC2=O (stereo not given)	0	1.8	1.7	0.9	3.2	0.4	0.5	0.5	0.3	2.9	0.1	0.6	1.1	2.4	0.6
CN1CCC2(CC1)NC(=O)c1c(c3ccc(Cl)c(Cl)c3n1C)C2C#N (racemic)	0.5	2.2	1.5	7.7	0.6	3.9	3.3	2.7	1.2	1.1	0.2	0.9	0.8	5.7	6.3
Cn1c2c(Cl)c(Cl)ccc2c2cc[nH]c(=O)c21	0.1	1.4	6.4	4	1.6	1.2	0.3	6.2	3.6	10.1	4	4.6	8.2	4.6	3.4
